The list is not random: actives were taken first. Their share in the collection is about 3.5%.
MrgX1 PAM – allosterically activates human MrgX1 receptor signaling; Q96LB2; MrgX1-HEK293, Fluo-4 calcium flux, FDSS; active compounds read high; B-score at 10 µM; 310,000 compounds, 0.63% hits;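 active = plate-corrected calcium response at least 3 library SD above typical, normal starting fluorescence, not activating the receptor alone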;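 note: compound read alongside a low EC10 to EC30 dose of BAM8-22 agonist; peak minus trough fluorescence over baseline measured at the second addition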
Target sequence (Q96LB2 whole entry, looked up): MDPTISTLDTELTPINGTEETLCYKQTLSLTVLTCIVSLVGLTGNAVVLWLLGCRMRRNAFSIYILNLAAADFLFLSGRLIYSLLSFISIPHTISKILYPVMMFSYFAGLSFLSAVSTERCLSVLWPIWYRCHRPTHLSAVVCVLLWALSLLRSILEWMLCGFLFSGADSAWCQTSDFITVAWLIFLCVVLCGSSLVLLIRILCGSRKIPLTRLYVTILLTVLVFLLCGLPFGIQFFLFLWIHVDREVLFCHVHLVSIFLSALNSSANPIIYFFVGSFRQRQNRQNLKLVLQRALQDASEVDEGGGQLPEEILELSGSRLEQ
RGS4 pot – RGS4 potentiation or activation | AID 463111 | HEK293 M3R/inducible RGS4, carbachol calcium flux Fluo4; active compounds read low | B-score at 10 µM | 310,000 compounds, 0.92% hits;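 active = B-score of the integrated calcium signal more than 4 SD below the library mean, with starting fluorescence not abnormally high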;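 note: negative B-score means reduced calcium response which marks RGS4 activation or potentiation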
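Test system: HEK293 cells with stable M3R and inducible RGS4; also added: carbachol at ECmax as muscarinic agonist stimulus; schedule: dye loading 30 min 37 °C, buffer rest 30 min RT; technique: kinetic calcium fluorescence imaging with Fluo4-AM dye, 2 µM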
RGS4 inh – inhibitors of human RGS4. P49798. HEK293 M3R/RGS4 inducible, Fluo-4 calcium flux; active compounds read high; triggered by carbachol at its EC20. B-score at 10 µM. 310,000 compounds, 0.45% hits;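 active = B-score, a plate-corrected calcium signal, over three deviations above library mean, with baseline fluorescence within five deviations of library mean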;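 note: RGS4 expression induced by doxycycline in cells with stable M3 receptor; B-score is computed from the integrated fluorescence ratio over baseline after carbachol; higher B-score means a larger calcium signal and so more RGS4 inhibition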
MrgX1 agonist – agonists of human MrgX1 receptor; MrgX1-HEK293 cells, Fluo-4 calcium fluorescence, agonist mode; active compounds read high; B-score at 10 µM; 310,000 compounds, 0.44% hits;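 active = calcium response B-score plate-corrected fluorescence ratio at least 3 library SD, with starting fluorescence B-score inside 5 SD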
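Test system: HEK293 cells stably expressing human MrgX1 receptor; Input: fifteen thousand cells per well; Dosing: compound delivered in addition one of three; Schedule: overnight seeding, then 1 h dark dye loading; Technique: Fluo-4 NW calcium fluorescence; Measure: B-scored fluorescence response ratio; Controls: positive and negative controls per plate.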
MrgX1 antag – human MrgX1 receptor antagonism, primary screen; 310,000 compounds, 1.3% hits; B-score at 10 µM; Q96LB2; MRGX1-HEK293 calcium flux, Fluo-4, BAM8-22 antagonism; active compounds read low; AID 588676;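 active = calcium-response B-score plate-corrected more than 3 library SD below zero, starting fluorescence within 5 deviations, no agonist response on first addition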;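 note: peak minus trough fluorescence over baseline after final BAM8-22 challenge near maximal dose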
Hits are given with their value; n = inactive; x = no result shown.

SMILES	MrgX1 PAM	RGS4 pot	RGS4 inh	MrgX1 agonist	MrgX1 antag
Nc1c(-c2ccc(Cl)cc2)cnn1-c1cc(C(F)(F)F)cc(C(F)(F)F)c1	14.2	n	n	n	n
O=C(NNC(=O)C1CCN(S(=O)(=O)c2ccc(Cl)cc2)CC1)c1ccccc1O	n	n	n	n	n
CCOC(=O)N1CCN(C(=O)COC(=O)CN(C)S(=O)(=O)c2ccc(NC(C)=O)cc2)CC1	n	n	n	n	n
O=c1/c(=C\c2cc([N+](=O)[O-])cc([N+](=O)[O-])c2O)sc2nc3ccccc3n12	n	x	x	29	n
Cc1cc(C)c(NC(=S)N(CCCN2CCN(C)CC2)Cc2cccs2)c(C)c1	n	n	n	n	n
O=C(/C=C/c1cc(Br)ccc1O)c1ccco1	n	n	n	38.9	n
CCc1nnc(NS(=O)(=O)c2ccc(NC(=S)NC(=O)/C=C/c3ccc(C(C)C)cc3)cc2)s1	n	-9.7	n	n	n
CCOc1nc(C)cc(C)c1S(=O)(=O)c1cccc(Cl)c1	n	n	n	n	n
O=[N+]([O-])c1ccc(C2=NN(c3ccccc3)C(c3ccco3)C2)cc1 (centres undefined)	x	-7.2	n	x	x
COc1ccc(OCC(=O)N/N=C/c2ccc(OC)c(OC)c2C(=O)O)cc1	n	n	n	n	n
N#C/C(=C(/O)CSc1nnc(Cc2cccs2)n1C1CCCCC1)c1nc2ccccc2[nH]1	n	n	n	n	n
CCn1cc(C(=O)N2CCCC(C(=O)c3ccc4ccccc4c3)C2)cn1 (centres undefined)	n	n	n	n	n
Cn1c(N)c(C(=O)CN2CCc3ccccc3C2)c(=O)n(C)c1=O	n	n	n	n	n
CC(C)CC(=O)NC(=S)Nc1nc(-c2cccc3ccccc23)cs1	n	-7.1	n	n	n
Cn1cccc1/C=C1\CCC/C(=C\c2cccn2C)C1=O	n	n	n	38	n
O=C(Nc1cccc(Cl)c1)Nc1ccc2nccnc2c1	n	n	n	n	-4.73
CCCCN(C(=O)c1cccc(S(=O)(=O)N2CCOCC2)c1)c1c(N)n(CCC)c(=O)[nH]c1=O	9.4	n	n	n	n
O=C(NC1CCCCCC1)c1cc(=O)[nH]c2ccc(S(=O)(=O)N3CCOCC3)cc12	n	n	n	n	n
CC(C)NCC(O)COCCOc1ccc(C(C)(C)C)cc1 (centres undefined)	n	n	n	n	-5.2
CC1=C(C)/C(=N\OS(=O)(=O)c2ccccc2)C=CC1=O	n	n	n	33	n
CCCCN(C(=O)C(C)Oc1cccc(Cl)c1)c1c(N)n(CCC)c(=O)[nH]c1=O (centres undefined)	n	n	n	n	-5.1
COc1ccc(SCC(=O)c2cc(C)c(OC(=S)N(C)C)c(C)c2)cc1	n	-7	n	n	n
CCC(C(=O)Nc1ccc2[nH]ncc2c1)c1ccccc1 (centres undefined)	n	n	n	n	n
O=C(Nc1ccc(NC(=O)c2ccc(Cl)c(S(=O)(=O)N3CCOCC3)c2)cc1)c1ccccc1	n	n	n	n	n
COC(=O)C1=C(C)NC(C)=C(C(=O)OCC(C)C)C1c1ccccc1[N+](=O)[O-] (centres undefined)	n	n	n	31	n
SMILES	MrgX1 PAM	RGS4 pot	RGS4 inh	MrgX1 agonist	MrgX1 antag
CCOC(=O)c1ccc(NC(=O)NNS(=O)(=O)c2cc(OC)ccc2OC)cc1	n	n	n	n	n
N#Cc1c(NC(=O)CSc2nc(N)cc(=O)[nH]2)sc2c1CCCC2	n	n	n	n	n
COc1ccc2c(c1OC)C(=O)OC2Nc1nc(-c2cc3ccccc3oc2=O)cs1 (centres undefined)	n	n	n	n	n
COc1ccc(C(=O)/C=C/c2ccc(N3CCCCC3)c([N+](=O)[O-])c2)c(OC)c1	14	n	n	n	n
COc1cccc(-n2nnnc2S(C)(=O)=O)c1	n	n	n	47.8	n
CN1CCN(C2=C(Cl)C(=O)C(c3cnc(N4CCCCC4)s3)=C(Cl)C2=O)CC1	n	-7.1	n	n	n
Cc1ccc(C(C)C)c(OCC(=O)NC2CCN(C)CC2)c1	n	n	n	n	n
NC(=O)c1ccccc1OCC(=O)N1CCc2ccccc2C1	n	n	n	n	n
CC(C)c1ccc(/C=C/C(=O)Nc2ccc(CN3CCOCC3)cc2)cc1	n	-8.2	n	n	n
CCN(CC#CCC(O)(c1ccccc1)C1CCCC1)C(C)C (centres undefined)	n	-7.41	n	n	n
Fc1cccc(-c2cc3nc4c(c(N5CCOCC5)n3n2)CCCC4)c1	n	n	n	n	n
CC1(C)CC(=O)C(C2C3=C(CC(C)(C)CC3=O)Oc3c(Br)cc(Br)cc32)=C(O)C1 (centres undefined)	n	n	n	52.2	n
OC1(c2cccs2)CN(c2ccc(Cl)cc2)C2=[N+]1CCCC2 (centres undefined)	n	-9.11	n	n	n
